Screens deposited in PubChem BioAssay by Broad Institute.
In the library only some 2.7% were active in any assay of this set; here they are far more common.
SIRT5 inh = SIRT5 desuccinylase inhibitors, primary screen, biochemical, fluorescence imaging, single point, set 5 | NAD-dependent protein deacylase sirtuin-5, mitochondrial (Homo sapiens), Q9NXA8 | Purified SirT5, succinyl-peptide AMC, trypsin-coupled fluorescence | inhibition, % at 15 µM | hit rate 1.1% among 330,000 | AID 652115, 2013; in the data active = inhibition above about 15%; inconclusive = no clear call, values can overlap the other calls
DENV2 CPE = inhibitors of DENV2 cytopathic effect, primary screen, cell-based, plate reader, single concentration. DENV2-infected cells, cytopathic effect rescue. CPE inhibition, % at 9.99 µM. hit rate 1.7% among 350,000. AID 651640, 2012; in the data active = CPE inhibition above about 20%, passing the limit was not always enough; inconclusive = no clear call, values can overlap the other calls; tested in BHK-21 cells;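 note: 0% = median of neutral control wells and 100% = median of positive control wells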
CaV13 FRET inh = Disruptors of the CACNA1D IQ motif to Ca2+-dependent inactivation inhibitor domain association, primary screening, Förster resonance energy transfer in intact living …; HEK cells, CFP/YFP FRET ICDI-IQ, plate reader, 10 min; percent FRET-ratio fall versus neutral wells; inhibition, % at 12.3 µM; hit rate 0.098% among 340,000;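 active = mean replicate inhibition of at least 30% and at least 1% of replicates passing that level; inconclusive = only one of the two criteria is met; inactive = neither criterion is met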;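 note: 0% = median of the neutral control wells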
MLL AF4-AF9 inh = inhibitors of AF4 peptide binding to AF9, primary screen, biochemical, AlphaScreen, biotin-AF4 peptide, FLAG-AF9, single point; Protein AF-9 (Homo sapiens), P42568; inhibition, % at 10 µM; hit rate 0.47% among 350,000; AID 651704, 2012;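 active = every replicate reaching a set inhibition limit, whatever the replicate mean, cut at about 25% in these data; inconclusive = mean inhibition reaches that limit but some replicates miss it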;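 note: 0% = plate neutral control median and 100% = total signal loss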
Target sequence (P42568 whole entry, looked up): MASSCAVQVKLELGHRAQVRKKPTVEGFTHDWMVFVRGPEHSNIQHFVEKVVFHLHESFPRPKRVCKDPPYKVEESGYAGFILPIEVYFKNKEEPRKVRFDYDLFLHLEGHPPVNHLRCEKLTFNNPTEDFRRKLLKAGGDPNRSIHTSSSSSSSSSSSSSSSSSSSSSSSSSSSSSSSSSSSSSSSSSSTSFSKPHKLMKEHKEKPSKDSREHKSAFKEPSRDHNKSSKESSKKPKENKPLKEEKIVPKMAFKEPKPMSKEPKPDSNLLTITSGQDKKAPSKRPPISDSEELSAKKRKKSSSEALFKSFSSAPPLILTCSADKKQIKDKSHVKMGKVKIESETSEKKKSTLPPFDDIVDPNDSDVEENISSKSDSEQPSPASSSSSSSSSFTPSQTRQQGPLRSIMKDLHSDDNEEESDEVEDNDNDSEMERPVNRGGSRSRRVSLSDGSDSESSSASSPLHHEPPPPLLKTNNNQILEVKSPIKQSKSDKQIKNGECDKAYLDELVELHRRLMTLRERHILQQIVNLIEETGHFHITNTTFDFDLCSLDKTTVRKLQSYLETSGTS
S100A4 inh HTS = inhibitors of S100A4-myosin IIA peptide binding, primary screen, biochemical, fluorescence polarization, TAMRA-MyoIIA peptide; hit rate 0.14% among 360,000; inhibition, % at 10.7 µM; AID 652163, 2013;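 active = mean inhibition of at least 70% across replicates, with every replicate also reaching that level; inconclusive = mean inhibition reaches 70% but some replicates fall short; inactive = mean inhibition below 70%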
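Assay system: human S100A4 monomer with TAMRA-labelled myosin IIA peptide / Buffer or medium: Calcium-containing HEPES buffer, pH 7.2 / Reagent: TAMRA-labelled myosin IIA heavy-chain peptide probe, 5 nM / Compound: one dose per compound / Timing: polarization read 5 min after assay mix addition, stable 5–60 min / Benchmarks: neutral control DMSO, positive control TFP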
* hit, by the source's call; u = inconclusive; x = not tested or not shown; ! = not confirmed by another sample.

SMILES | SIRT5 inh | DENV2 CPE | CaV13 FRET inh | MLL AF4-AF9 inh | S100A4 inh HTS
CC=Cc1ccc2n(c1=O)C[C@H]1[C@H](CO)[C@@H](C(=O)NC3CCCC3)[C@@H]2N1Cc1ccncc1 (mixture of isomers) | -9.9 | 9.9 | x | -22.0 | 2.6
Cc1ccccc1CN1C(=O)CN(S(C)(=O)=O)CC1(C)C(=O)Nc1c(C)cccc1C (configuration not stated) | -2.5 | 0.9 | -8.7 | x | -6.7
O=S(=O)(N[C@H]1CC[C@H](CCn2cc(-c3ccccc3F)nn2)O[C@H]1CO)c1ccc(F)cc1 | 6.5 | 11.0 | x | -22.1 | 6.4
COc1ccc(-c2cn(CC[C@@H]3CC[C@H](NC(=O)Cc4ccccn4)[C@@H](CO)O3)nn2)cc1 | 8.1 | 22.4*! | -5.6 | 0.3 | 1.9
COc1ccc2c3c([nH]c2c1)[C@H](CO)N(C(=O)c1ccccc1)CC31CCN(C(=O)CC2CC2)CC1 | x | 4.2 | x | -1.9 | -4.2
COCC(=O)N(C)C[C@@H]1Oc2ncc(C3=CCCCC3)cc2C(=O)N([C@H](C)CO)C[C@@H]1C | -1.3 | 11.2 | x | -3.4 | -3.5
C[C@H]1CN([C@@H](C)CO)C(=O)Cc2cc(NC(=O)CCN3CCOCC3)ccc2O[C@H]1CN(C)Cc1ccncc1 | -3.7 | -5.7 | x | -3.0 | 6.4
CCCCCCN1C[C@H](n2cc(-c3ccc(F)cc3)nn2)[C@@H](O)C[C@@H]1c1ccccc1 | -0.6 | 92.7* | -3.5 | -0.4 | -4.4
COc1ccc(N2CCN(CCCNC(=O)c3cc4sccc4n3C)CC2)cc1 | 0.3 | 3.2 | -8.3 | 28.5* | 4.7
C[C@H]1CCCCO[C@@H](CN(C)C(=O)C2CCCCC2)[C@@H](C)CN([C@@H](C)CO)C(=O)c2cc(NC(=O)NC3CCCCC3)ccc2O1 | 4.6 | -2.5 | x | -2.0 | 20.0
Cc1ccc(S(=O)(=O)Nc2ccc3c(c2)C(=O)N([C@H](C)CO)C[C@@H](C)[C@H](CN(C)Cc2ccc4c(c2)OCO4)OCCCC[C@H](C)O3)cc1 | 0.1 | -4.5 | x | 4.1 | 23.8
CN(CCCn1ccc(NC(=O)OCc2ccccc2)nc1=O)Cc1ccco1 | 25.2* | -8.0 | -5.1 | 1.6 | -3.9
COC(=O)[C@]12C[C@H](CC(=O)N3CCSCC3)C(=O)N(Cc3ccccc3)C1=C[C@H](C(C)C)O[C@@H]2C1CC1 | x | u | -12.2 | 2.8 | 2.3
O=C(CNc1cccc(S(=O)(=O)N2CCOCC2)c1)Nc1cccc(Br)c1 | 1.6 | 27.2* | -5.4 | 1.6 | -4.1
C[C@H](O)C#Cc1ccc2c(c1)O[C@H](CN(C)Cc1ccc(-c3ccccc3)cc1)[C@H](C)CN([C@H](C)CO)S2(=O)=O | 31.8* | -2.0 | x | 6.3 | 10.2
CC(C)NC(=O)Nc1ccc2c(c1)C(=O)N([C@@H](C)CO)C[C@H](C)[C@@H](CN(C)C(=O)Nc1ccccc1)O2 | x | 15.3 | x | -1.8 | 14.9
C[C@@H]1CCCCO[C@H](CN(C)C(=O)NC2CCCCC2)[C@@H](C)CN([C@H](C)CO)C(=O)c2cc(NC(=O)Nc3ccc(F)cc3)ccc2O1 | 1.5 | 4.9 | x | -2.4 | -12.1
CCOC(=O)C1Nc2ccccc2C2C(O)C(O)CC12 (configuration not stated) | 6.6 | 7.1 | -10.6 | 26.3* | 3.1
O=C(Nc1ccccc1C(=O)O)c1cc(S(=O)(=O)Nc2ccccc2)ccc1Cl | 23.2* | 1.1 | -3.6 | -4.2 | 1.6
COC(=O)Cn1c2ccccc2c(=O)n1C(C)C | x | 20.5* | -8.0 | -1.5 | -7.7
O=S1(=O)N[C@@H](Cc2ccccc2)COc2cccc(N3CCCC3)c21 | 23.2* | u | -3.2 | 5.5 | -1.6
CC(C)NC(=O)N1CCCCN2[C@@H](CO)[C@@H](c3ccc(Br)cc3)[C@@H]2C1 | -2.1 | 68.2* | x | -2.7 | -19.8
O=C(C[C@H]1C=C[C@@H](NC(=O)CC2CC2)[C@H](CO)O1)NCc1ccc(Cl)cc1 | -0.9 | -8.5 | x | -8.8 | -2.2
C[C@@H]1CN([C@H](C)CO)C(=O)c2cc(NC(=O)NC3CCCCC3)ccc2O[C@H]1CN(C)Cc1ccccc1 | 7.3 | 9.0 | x | -1.7 | 2.9
